Measured values published in ChEMBL document CHEMBL1143648, “3-[Substituted]-5-(5-pyridin-2-yl-2H-tetrazol-2-yl)benzonitriles: identification of highly potent and selective metabotropic glutamate subtype 5 receptor antagonists” (Bioorg Med Chem Lett, 2005).

system: not listed separately; test: Oral bioavailability in rat (dose 10 mg/kg p.o.); type: ADME, organism-based; conditions: in vivo
Method in brief: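 Rat pharmacokinetics compared oral dosing at 10 mg/kg (n = 3 Sprague–Dawley rats/group) with intravenous dosing at 2 mg/kg (n = 2 rats/group).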

bioavailability [%] | SMILES
15 | Cc1cc(C#N)cc(-n2nnc(-c3ccccn3)n2)c1
100 | N#Cc1cccc(-n2nnc(-c3ccccn3)n2)c1

system: Rattus norvegicus; test: Brain penetration measured by compound levels in plasma at a dose of 3 mg/kg upon intraperitoneal after 1 hr; type: functional, organism-based; design: dose 3 mg/kg; conditions: not given
Method in brief: (§1)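 Sprague–Dawley rats were dosed intraperitoneally at 10 or 3 mg/kg. Drug levels (µM) in brain and plasma were measured 1 h after dosing, and brain/plasma was expressed as a percentage.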

SMILES | Plasma levels [µM]
N#Cc1cc(F)cc(-n2nnc(-c3ccccn3)n2)c1 | 2.7

system: Rattus norvegicus; test: Effective dose for maximum occupancy in rat upon intraperitoneal administration measured 1 hr post administration; n = 5 - 6; type: functional; conditions: not given
Method in brief: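 Receptor occupancy was measured in Sprague–Dawley rats (n = 5–6 per group) 1 h after intraperitoneal dosing. ED50 is given in mg/kg ip.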

SMILES | Occ ED50 [mg/kg]
N#Cc1cc(F)cc(-n2nnc(-c3ccccn3)n2)c1 | 1.3
N#Cc1cccc(-n2nnc(-c3ccccn3)n2)c1 | 3

system: not listed separately; test: Half life in rat upon intravenous administration at a dose of 2 mg/kg; n = 2; type: ADME, organism-based; design: dose 2 mg/kg, route intravenous; conditions: in vivo
Method in brief: (§2)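 Sprague–Dawley rats (n = 2 per group) were given 2 mg/kg by the intravenous route for pharmacokinetic profiling.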

half-life [h] | SMILES
0.4 | Cc1cc(C#N)cc(-n2nnc(-c3ccccn3)n2)c1
2.9 | N#Cc1cc(F)cc(-n2nnc(-c3ccccn3)n2)c1
6.9 | N#Cc1cccc(-n2nnc(-c3ccccn3)n2)c1

system: not listed separately; test: Volume of distribution in rat upon intravenous administration at a dose of 2 mg/kg; n = 2; type: ADME, organism-based; design: dose 2 mg/kg, route intravenous; conditions: in vivo; method in brief: as §2

Vd [L/kg] | SMILES
1.4 | Cc1cc(C#N)cc(-n2nnc(-c3ccccn3)n2)c1
5 | N#Cc1cccc(-n2nnc(-c3ccccn3)n2)c1

system: Rattus norvegicus; test: Effective dose for maximum occupancy in rat upon oral administration measured 30 min post administration; n = 6 - 7; conditions: not given

SMILES | Occ ED50 [mg/kg]
N#Cc1cc(F)cc(-n2nnc(-c3ccccn3)n2)c1 | 3.6
N#Cc1cccc(-n2nnc(-c3ccccn3)n2)c1 | 3

system: Rattus norvegicus; test: Brain penetration measured by compound levels in brain at a dose of 3 mg/kg upon intraperitoneal after 1 hr; type: functional; conditions: not given; method in brief: as §1

SMILES | Brain levels [µM]
N#Cc1cc(F)cc(-n2nnc(-c3ccccn3)n2)c1 | 2.4

species: Rattus norvegicus; test: Ratio of compound levels in brain to that of plasma level was determined; type: functional; conditions: not given; method in brief: as §1

SMILES | Brain/Plasma [%]
N#Cc1cc(F)cc(-n2nnc(-c3ccccn3)n2)c1 | 90
N#Cc1cccc(-n2nnc(-c3ccccn3)n2)c1 | 150

molecular target: T1, Metabotropic glutamate receptor 5 (Rattus norvegicus, UniProt P31424); test: Ability to displace [3H]3-methoxy-5-(pyridin-2-ylethynyl)pyridine from binding to metabotropic glutamate receptor 5 in rat cortical membranes; type: cell membranes; conditions: not given
T1 sequence (P31424 whole entry): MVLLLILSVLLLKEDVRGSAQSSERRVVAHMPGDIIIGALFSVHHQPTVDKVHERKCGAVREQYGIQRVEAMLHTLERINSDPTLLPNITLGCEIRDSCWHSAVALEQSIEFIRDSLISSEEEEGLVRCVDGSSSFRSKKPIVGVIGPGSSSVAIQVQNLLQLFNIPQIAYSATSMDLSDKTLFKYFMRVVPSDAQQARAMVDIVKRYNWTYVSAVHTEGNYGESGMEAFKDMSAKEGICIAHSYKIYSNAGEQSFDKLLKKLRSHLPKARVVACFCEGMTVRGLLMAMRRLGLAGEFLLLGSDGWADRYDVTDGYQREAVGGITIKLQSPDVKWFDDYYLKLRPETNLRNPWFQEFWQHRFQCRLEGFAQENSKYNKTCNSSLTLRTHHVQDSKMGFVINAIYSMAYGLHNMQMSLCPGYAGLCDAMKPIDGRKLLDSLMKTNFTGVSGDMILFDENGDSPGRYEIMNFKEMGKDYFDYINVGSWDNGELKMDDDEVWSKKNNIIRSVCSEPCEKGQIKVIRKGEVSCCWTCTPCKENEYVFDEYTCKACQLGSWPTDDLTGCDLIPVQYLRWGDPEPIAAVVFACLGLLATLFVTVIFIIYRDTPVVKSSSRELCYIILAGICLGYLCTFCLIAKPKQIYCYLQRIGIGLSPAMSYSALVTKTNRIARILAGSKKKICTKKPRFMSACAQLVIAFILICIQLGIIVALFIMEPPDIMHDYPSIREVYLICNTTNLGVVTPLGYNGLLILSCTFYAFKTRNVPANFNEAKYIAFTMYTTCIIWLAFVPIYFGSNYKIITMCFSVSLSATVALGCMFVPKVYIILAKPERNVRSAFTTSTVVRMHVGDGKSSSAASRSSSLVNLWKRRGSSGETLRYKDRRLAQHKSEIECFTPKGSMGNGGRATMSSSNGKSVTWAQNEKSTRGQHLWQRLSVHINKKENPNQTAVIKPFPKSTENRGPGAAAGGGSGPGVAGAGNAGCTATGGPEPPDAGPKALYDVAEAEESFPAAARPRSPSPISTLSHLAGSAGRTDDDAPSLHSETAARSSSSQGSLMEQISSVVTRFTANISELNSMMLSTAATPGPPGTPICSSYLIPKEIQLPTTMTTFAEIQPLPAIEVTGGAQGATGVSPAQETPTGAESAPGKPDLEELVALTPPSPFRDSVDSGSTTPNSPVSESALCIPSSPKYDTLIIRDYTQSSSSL

Ki [nM] | SMILES
95 | N#Cc1cc(N)cc(-n2nnc(-c3ccccn3)n2)c1
> 600 | N#Cc1cc(OCc2ccccc2)cc(-n2nnc(-c3ccccn3)n2)c1
69 | c1ccc(-c2nnn(-c3cccc(-c4cccnc4)c3)n2)nc1
7 | Cc1cc(C#N)cc(-n2nnc(-c3ccccn3)n2)c1
> 600 | N#Cc1cc(-n2nnc(-c3ccccn3)n2)ccc1Cl
16 | N#Cc1cc(Oc2cccnc2)cc(-n2nnc(-c3ccccn3)n2)c1
18 | N#Cc1cc(C#N)cc(-n2nnc(-c3ccccn3)n2)c1
26 | N#Cc1cc(Cl)cc(-n2nnc(-c3ccccn3)n2)c1
271 | N#Cc1cc(OCC2CC2)cc(-n2nnc(-c3ccccn3)n2)c1
42 | N#Cc1cc(-n2nnc(-c3ccccn3)n2)cc([N+](=O)[O-])c1
6 | COc1cc(C#N)cc(-n2nnc(-c3ccccn3)n2)c1
5 | N#Cc1cc(F)cc(-n2ccc(-c3ccccn3)c2)c1
> 600 | Clc1cccc(-n2nnc(-c3ccccn3)n2)c1Cl
> 600 | N#Cc1ccc(Cl)c(-n2nnc(-c3ccccn3)n2)c1
> 600 | N#Cc1cccc(-n2ccc(-c3ccccn3)c2)c1
318 | N#Cc1cc(O)cc(-n2nnc(-c3ccccn3)n2)c1

system: Rattus norvegicus; test: Brain penetration measured by compound levels in plasma at a dose of 10 mg/kg upon intraperitoneal after 1 hr; type: functional, organism-based; design: dose 10 mg/kg; conditions: not given; method in brief: as §1

SMILES | Plasma levels [µM]
N#Cc1cccc(-n2nnc(-c3ccccn3)n2)c1 | 10

system: not listed separately; test: Maximum concentration in rat upon oral administration at a dose of 10 mg/kg; n = 3; type: ADME, organism-based; design: dose 10 mg/kg, route oral; conditions: in vivo
Method in brief: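 Sprague–Dawley rats (n = 3 per group) were given 10 mg/kg orally for pharmacokinetic profiling.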

Cmax [nM] | SMILES
800 | Cc1cc(C#N)cc(-n2nnc(-c3ccccn3)n2)c1

system: not listed separately; test: Clearance in rat upon intravenous administration at a dose of 2 mg/kg; n = 2; type: ADME, organism-based; design: dose 2 mg/kg, route intravenous; conditions: plasma, read-out: Clp; method in brief: as §2

clearance [mL/min/kg] | SMILES
50 | Cc1cc(C#N)cc(-n2nnc(-c3ccccn3)n2)c1
33 | N#Cc1cccc(-n2nnc(-c3ccccn3)n2)c1

system: Rattus norvegicus; test: Brain penetration measured by compound levels in brain at a dose of 10 mg/kg upon intraperitoneal after 1 hr; type: functional; conditions: not given; method in brief: as §1

SMILES | Brain levels [µM]
N#Cc1cccc(-n2nnc(-c3ccccn3)n2)c1 | 15

molecular target: T1, Metabotropic glutamate receptor 5; test: In vitro functional activity measured by changes in cytosolic [Ca2+] concentrations against rat metabotropic glutamate receptor 5; conditions: not given
Method in brief: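 A cell-based, high-throughput functional assay followed changes in cytosolic Ca2+ concentration by fluorescence detection.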

IC50 [nM] | SMILES
308 | N#Cc1cc(N)cc(-n2nnc(-c3ccccn3)n2)c1
> 1000 | N#Cc1cc(OCc2ccccc2)cc(-n2nnc(-c3ccccn3)n2)c1
63 | c1ccc(-c2nnn(-c3cccc(-c4cccnc4)c3)n2)nc1
77 | N#Cc1cccc(-n2nnc(-c3ncc[nH]3)n2)c1
6 | Cc1cc(C#N)cc(-n2nnc(-c3ccccn3)n2)c1
722 | N#Cc1cc(-n2nnc(-c3ccccn3)n2)ccc1Cl
15 | N#Cc1cc(Oc2cccnc2)cc(-n2nnc(-c3ccccn3)n2)c1
34 | N#Cc1cc(C#N)cc(-n2nnc(-c3ccccn3)n2)c1
7 | N#Cc1cc(Cl)cc(-n2nnc(-c3ccccn3)n2)c1
975 | N#Cc1cc(OCC2CC2)cc(-n2nnc(-c3ccccn3)n2)c1
42 | N#Cc1cc(-n2nnc(-c3ccccn3)n2)cc([N+](=O)[O-])c1
10 | COc1cc(C#N)cc(-n2nnc(-c3ccccn3)n2)c1
3 | N#Cc1cc(F)cc(-n2ccc(-c3ccccn3)c2)c1
1270 | Clc1cccc(-n2nnc(-c3ccccn3)n2)c1Cl
334 | N#Cc1ccc(Cl)c(-n2nnc(-c3ccccn3)n2)c1
47 | N#Cc1cc(F)cc(-n2nnc(-c3ncc[nH]3)n2)c1
190 | N#Cc1cccc(-n2ccc(-c3ccccn3)c2)c1
73 | N#Cc1cccc(-n2nnc(-c3ccccn3)n2)c1
562 | N#Cc1cc(O)cc(-n2nnc(-c3ccccn3)n2)c1
